One series concerns HepG2. Briefly: Antitumor activity against human HepG2 cells assessed as inhibition of cell growth measured after 48 hrs by MTT assay. The class given is functional, cell-based. Particulars: HepG2, 48 h. Summed up:
(§1)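 MTT assay; cells seeded in 96-well plates, exposed 48 h to freshly prepared compound at five concentrations, four replicate wells each; MTT (5 mg/mL) added for 4 h, formazan dissolved in DMSO, absorbance at 490 nm. IC50 by nonlinear regression; mean of three independent experiments.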
(Tetrazolium assays rely on reduction of a dye to a coloured formazan, in cell work by metabolically active cells.)

A further series deals with HCT-116. Description: Antitumor activity against human HCT-116 cells assessed as inhibition of cell growth measured after 48 hrs by MTT assay. The class given is functional, cell-based. To be noted: HCT-116, 48 h. The method in brief: as §1
The test system of a further series is SW1990. Briefly: Antitumor activity against human SW1990 cells assessed as inhibition of cell growth measured after 48 hrs by MTT assay. The class given is functional, cell-based. Particulars: SW1990, 48 h. Summed up:
as §1

The test system of the next series is HEK293. Description: Cytotoxicity against human HEK293 cells assessed as reduction in cell viability measured after 48 hrs by MTT assay. The class given is cell-based. Particulars: HEK293, 48 h. Summed up:
as §1

Series [1] deals with T1, DNA topoisomerase 1 (Homo sapiens) (UniProt P11387).
T1 sequence (whole entry): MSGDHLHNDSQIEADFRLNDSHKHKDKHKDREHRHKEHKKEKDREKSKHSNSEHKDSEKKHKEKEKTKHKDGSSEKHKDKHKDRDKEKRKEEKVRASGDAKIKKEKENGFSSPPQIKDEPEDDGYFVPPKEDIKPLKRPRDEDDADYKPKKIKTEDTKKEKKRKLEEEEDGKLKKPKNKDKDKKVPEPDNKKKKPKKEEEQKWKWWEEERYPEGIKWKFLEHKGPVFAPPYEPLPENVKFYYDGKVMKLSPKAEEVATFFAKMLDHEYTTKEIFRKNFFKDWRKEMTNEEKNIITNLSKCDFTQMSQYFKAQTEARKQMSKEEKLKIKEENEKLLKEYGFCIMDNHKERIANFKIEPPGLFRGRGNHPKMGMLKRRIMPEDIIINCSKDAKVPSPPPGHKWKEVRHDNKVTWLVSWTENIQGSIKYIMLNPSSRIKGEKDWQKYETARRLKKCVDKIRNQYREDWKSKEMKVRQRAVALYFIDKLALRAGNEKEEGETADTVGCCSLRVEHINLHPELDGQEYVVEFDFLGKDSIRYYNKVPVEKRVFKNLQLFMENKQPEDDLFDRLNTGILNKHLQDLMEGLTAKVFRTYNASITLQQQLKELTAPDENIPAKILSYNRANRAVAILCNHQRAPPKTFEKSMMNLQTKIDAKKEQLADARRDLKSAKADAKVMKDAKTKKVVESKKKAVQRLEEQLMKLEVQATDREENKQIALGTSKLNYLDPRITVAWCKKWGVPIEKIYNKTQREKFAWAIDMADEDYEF
Briefly: Inhibition of human recombinant Topoisomerase 1 using supercoiled pBR322 DNA as substrate at 50 uM incubated for 30 mins by ethidium bromide staining based agarose gel electrophoresis. Summed up:
(§2)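 Cell-free relaxation assay: 1 U recombinant human Topo I with 0.5 µg supercoiled pBR322 in Topo I buffer (Tris-HCl pH 8.0, KCl, MgCl2, DTT, 0.1% BSA), 37 °C for 30 min. 10-HCPT and irinotecan as positive controls. Supercoiled, relaxed and nicked forms resolved on 0.8% agarose in TAE, 90 V for 2 h, ethidium bromide stained.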

The target of series [2] is T1, DNA topoisomerase 1 (Homo sapiens). Briefly: Inhibition of human recombinant Topoisomerase 1 using supercoiled pBR322 DNA as substrate at 100 uM incubated for 30 mins by ethidium bromide staining based agarose gel electrophoresis. The method in brief: as §2
Series [3] in a line: Aqueous solubility of the compound in 0.1 M Na2HPO4 solution at pH 7.4 incubated for 24 hrs by HPLC analysis. The class given is physicochemical. To be noted: for solubility at 24 h: 0.1 M Na2HPO4 solution, pH 7.4. The method in brief: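 Excess solid shaken in 0.2 mL 0.1 M phosphate buffer, pH 7.4, at 25 °C for 24 h, then filtered. Filtrate (100 µL) diluted to 1.5 mL and analysed by isocratic HPLC (CH3CN:H2O 40/60, 1.0 mL/min, 35 °C column, 254 nm). Concentration read from a calibration curve built from DMSO standards. Values are the mean of triplicate determinations, in mg/mL.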

A short description of series [4]: Stability of compound in 10% phosphate buffer assessed as proportion of lactone form level at pH 7.4 measured after 48 hrs by HPLC analysis. In kind it is physicochemical. Particulars: read-out: Drug metabolism. Summed up:
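1.0 mg dissolved in 50 mL 0.1 M phosphate buffer, pH 7.4, and shaken at 37 °C. […] Lactone versus carboxylate (ring-opened) form quantified by HPLC area normalisation. Mean of triplicate determinations.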

The nature of series [5]: Toxicity in iv dosed ICR mouse measured for 14 days. The class given is organism-based. To be noted: in vivo, time 14 day.
The nature of series [6]: Ratio of test compound solubility to camptothecin solubility in 0.1 M Na2HPO4 solution at pH 7.4 incubated for 24 hrs by HPLC analysis. In kind it is physicochemical. Particulars: buffer, pH 7.4, 24 h.

A word on the IC50: it is the midpoint of a concentration-inhibition curve. For orientation: solubility means the dissolved amount per volume that the medium holds. A low value points to little dissolved substance. In general, LD50 refers to the dose at which mortality reaches 50%. A low value points to a more toxic substance.

≈ marks a conversion by molar mass, not a printed value. Calls of active or inactive are those of the source. No cut-off for these calls is given here. Some results are limits rather than exact numbers.

Turning to `CC[C@@]1(OC(=O)NCCOCCO[C@@H]2O[C@H](COC(C)=O)[C@H](OC(C)=O)[C@H](OC(C)=O)[C@H]2OC(C)=O)C(=O)OCc2c1cc1n(c2=O)Cc2cc3ccccc3nc2-1`, the IC50 in the series with HepG2 is 5.6 µM; in the series with HCT-116, 3.5 µM; in the series on SW1990, 15.7 µM; in the series with HEK293, over 100 µM. In addition, the inhibition entry in series [1] and in series [2] was “Active” in each case. This compound registered a solubility at 24 h in series [3] of 500 µg/mL (≈ 617 µM). Besides, the remaining at 48 h in series [4] is 91%.

In the case of `CC[C@@]1(O)C(=O)OCc2c1cc1n(c2=O)Cc2cc3ccccc3nc2-1` [CAMPTOTHECIN], the concentration for half-maximal inhibition (IC50) with HepG2 stood at 0.4 µM; with HCT-116 it was 0.4 µM; in the series with SW1990, 0.2 µM; with HEK293, 0.6 µM. The compound further returned a solubility in series [3] (buffer, pH 7.4, 24 h) of 60 µg/mL (≈ 172 µM). Besides, the remaining at 48 h in [4] turned out to be 5%.

Consider `CCc1c2c(nc3ccc(OC(=O)N4CCC(N5CCCCC5)CC4)cc13)-c1cc3c(c(=O)n1C2)COC(=O)[C@]3(O)CC` [IRINOTECAN], for which the IC50 in the series with HepG2, in the series on HCT-116, in the series with SW1990 and in the series with HEK293 was over 100 µM throughout. Moreover, the inhibition result in series [2] is “Active”. Also, the median lethal dose (LD50) at 336 h in series [5] worked out at 85.1 mg/kg.

As to `CC[C@@]1(OC(=O)NCCOCCO[C@@H]2O[C@H](COC(C)=O)[C@@H](OC(C)=O)[C@H](OC(C)=O)[C@@H]2O[C@H]2O[C@H](COC(C)=O)[C@@H](OC(C)=O)[C@H](OC(N)=O)[C@H]2OC(C)=O)C(=O)OCc2c1cc1n(c2=O)Cc2cc3ccccc3nc2-1`, the IC50 in the series with HepG2 came to 1.6 µM; in the series with HCT-116, 1.3 µM; with SW1990, 11.3 µM; in the series with HEK293 it was 1.5 µM. The inhibition entry in [1] and in series [2] was “Active” throughout.

Consider `CC[C@@]1(OC(=O)NCCOCCO[C@@H]2O[C@H](CO)[C@@H](O)[C@H](OC(N)=O)[C@@H]2O)C(=O)OCc2c1cc1n(c2=O)Cc2cc3ccccc3nc2-1`, for which the IC50 came to 0.9 µM in the series with HepG2, 1.2 µM in the series on HCT-116, 5.2 µM in the series with SW1990 and 52.1 µM in the series on HEK293. Moreover, the inhibition result in [1] and in series [2] was “Active” each time. The compound also had a solubility at 24 h in [3] of 16300 µg/mL (≈ 23800 µM). Moreover, in [6], the Ratio came out at 2717. For the same compound, the remaining at 48 h in series [4] worked out at 92%.

Values taken from ChEMBL document CHEMBL4706509, “Oligosaccharide-camptothecin conjugates as potential antineoplastic drugs: Design, synthesis and biological evaluation” (Eur J Med Chem, 2020).
